Each compound was assayed against T1, Squalene synthase (Rattus norvegicus, UniProt Q02769) (assay: Tested for inhibitory activity against squalene synthetase in the presence of inorganic pyrophosphate (PPi)).
T1 sequence (Q02769 whole entry): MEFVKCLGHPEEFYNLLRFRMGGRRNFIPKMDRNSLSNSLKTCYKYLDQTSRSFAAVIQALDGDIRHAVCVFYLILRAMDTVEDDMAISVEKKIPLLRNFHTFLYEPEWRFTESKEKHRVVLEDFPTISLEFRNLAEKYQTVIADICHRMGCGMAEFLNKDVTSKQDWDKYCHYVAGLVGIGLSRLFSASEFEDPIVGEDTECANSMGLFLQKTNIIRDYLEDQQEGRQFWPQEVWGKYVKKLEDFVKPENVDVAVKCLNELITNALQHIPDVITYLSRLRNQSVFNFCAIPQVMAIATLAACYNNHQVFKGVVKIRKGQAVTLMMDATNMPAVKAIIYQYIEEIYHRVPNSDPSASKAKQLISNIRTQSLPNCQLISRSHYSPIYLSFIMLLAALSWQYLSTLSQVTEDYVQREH
Procedure, shortened: (§1)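 Rat liver microsomes (about 1 mg/mL protein) were prepared in pH 7.4 phosphate buffer with EDTA and stored at -80 °C. Samples were preincubated at 37 °C under nitrogen for 5 min. Final NADPH was 1.2 mM and MgCl2 5 mM. Tritiated farnesyl pyrophosphate started a 10-min reaction at 37 °C under nitrogen. Products were counted by liquid scintillation. Reactions ran in duplicate at several concentrations across at least four independent assays. IC50 was derived by linear regression of the pooled data.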

| IC50 | Structure (SMILES) |
| --- | --- |
| 0.004 µM | CC(C)=CCC/C(C)=C/CC/C(C)=C/CNCc1cccnc1 |
| 0.01 µM | CC(C)=CCC/C(C)=C/CC/C(C)=C/CNCc1ccccc1 |

The compounds below were run against T1, Squalene synthase (assay: Inhibitory activity against squalene synthetase in rat liver microsomes).
Parameters: species or system Microsome
Procedure, shortened: as §1

| Structure (SMILES) | IC50 |
| --- | --- |
| CC(C)CCCC(C)CCCC(C)CCNCc1cccnc1 (stereo not given) | 7 µM |
| CC(C)=CCC/C(C)=C/CC/C(C)=C/CNCC(C)CC/C=C(\C)CCC=C(C)C (stereo not given) | 1 µM |
| CC(C)=CCC/C(C)=C/CC/C(C)=C/CNCc1ccccc1 | 0.1 µM |
| CCN(C/C=C(\C)CC/C=C(\C)CCC=C(C)C)Cc1cccnc1 | 4.9 µM |
| CCN(C/C=C(\C)CC/C=C(\C)CCC=C(C)C)C/C=C(\C)CC/C=C(\C)CCC=C(C)C | 182 µM |
| CCNC/C=C(\C)CC/C=C(\C)CCC=C(C)C | 0.6 µM |
| CC(C)=CCC/C(C)=C/CC/C(C)=C/COC/C=C(\C)CC/C=C(\C)CCC=C(C)C | 828 µM |
| CC(C)=CCC/C(C)=C/CC/C(C)=C/CNC/C=C(\C)CC/C=C(\C)CCC=C(C)C | 48 µM |

The next lines start with the values.

| IC50 | Structure (SMILES) |
| --- | --- |
| 0.05 µM | CC(C)=CCC/C(C)=C/CC/C(C)=C/CNCc1cccnc1 |
| 23 µM | CC(C)=CCC/C(C)=C/CNCc1cccnc1 |
| 0.1 µM | CC(C)=CCC/C(C)=C/CC/C(C)=C/CNCc1ccncc1 |
| 33 µM | CC(C)=CCC/C(C)=C/CC/C(C)=C/COCc1cccnc1 |
| 23 µM | CC(C)=CCC/C(C)=C/CCC(C)CNCc1cccnc1 (stereo not given) |
